Measured values from ChEMBL document CHEMBL1143821, “Fatty acyl benzamido antibacterials based on inhibition of DnaK-catalyzed protein folding” (J Biol Chem, 2007).
Values after ≈ are worked out from the molar mass of the structure shown. Active and inactive are the calls of the source. No cut-off for these calls is given here.

Legend:
Escherichia coli [1] = assay: Increase in transcriptional activity of heat shock inducible rpoDPhs promoter of sigma32 gene in Escherichia coli MC4100 at 200 uM assessed as beta galactosidase activity after 12 hrs at 42 degC; assay type: functional
Escherichia coli [2] = assay: Antimicrobial activity against Escherichia coli MC4100 delta-tig at 30 degC; assay type: functional
[3] = Displacement of sigma32 derived peptide from Escherichia coli MC4100 DnaK
Escherichia coli [4] = assay: Antimicrobial activity against Escherichia coli MC4100 up to 1.4 mg/ml at 37 degC; assay type: functional, organism-based
Escherichia coli [5] = assay: Effect on membrane permeability of Escherichia coli MC4100 assessed as beta lactamase activity in medium at 25 degC; assay type: functional
How it was run: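 Cells were grown with 200 μM compound for 24 h. β-Lactamase activity released to the medium was compared with total activity.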

[6] = Toxicity against human erythrocytes assessed as hemolytic activity; assay type: cell-based, Erythrocyte
How it was run: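 Human erythrocytes were washed in Tris-buffered saline pH 7.4. Cells at 2.5×10^8 cells/ml were exposed to 3.1–50 μg/ml compound for 30 min at 42 °C with gentle shaking, chilled, and centrifuged. Hemoglobin in the supernatant was read at 550 nm after 10-fold dilution in 0.5% NH4OH. Saponin 100 mg/liter = 100%, phosphate buffer = 0%. EC50 from dose-response curves.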

Escherichia coli [7] = assay: Increase heat shock-induced protein aggregation in wild type Escherichia coli MC4100; assay type: functional, organism-based
How it was run: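 Wild-type MC4100 was grown at 30 °C to mid-exponential phase, exposed 15 min to compound (0.13 or 0.066 mg/ml), heat-shocked 30 min at 45 °C, then recovered 3 h at 30 °C. The Nonidet P-40-insoluble aggregated protein fraction was isolated by lysozyme/sonication lysis and differential centrifugation, then run on 12.5% SDS-PAGE with Coomassie stain, equal cell numbers per lane. ΔdnaK cells were the reference.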

Escherichia coli [8] = assay: Increase in transcriptional activity of heat shock inducible pGroESL promoter of sigma32 gene in Escherichia coli MC4100 at 200 uM assessed as beta galactosidase activity after 12 hrs at 42 degC; assay type: functional
Escherichia coli [9] = assay: Binding affinity to DnaK in Escherichia coli MC4100 at 0.7 mM by pull-down assay
How it was run: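 MC4100 grown overnight in LB at 42 °C and lysed by sonication. Lysate incubated 1 h at room temperature with 0.7 mM biotinylated inhibitor in buffer C (20 mM Tris/HCl pH 7.5, 50 mM KCl, 1 mM MgCl2). BSA-blocked streptavidin beads then added for a further 1 h. Beads washed twice; bound protein eluted with 1.92 mM (final) non-biotinylated parent inhibitor. Read by SDS-PAGE and anti-DnaK immunoblot.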

Escherichia coli [10] = assay: Increase in transcriptional activity of heat shock inducible PhtrL-lacZ promoter of sigma32 gene in Escherichia coli MC4100 at 200 uM assessed as beta galactosidase activity after 12 hrs at 42 degC; assay type: functional, organism-based
Escherichia coli [11] = assay: Inhibition of IPTG-induced thermotolerance in heat shocked Escherichia coli MC4100 expressing delta-DnaK at 1.35 mM; assay type: functional, organism-based
How it was run: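 E. coli MC4100 ΔdnaK pTrc99A-DnaK was grown at 30 °C in Terrific Broth and induced 1 h with 0–1.0 mM IPTG. Cells were heat-shocked 210 s at 57 °C with 1.35 mM compound added just before, then iced 2 min. Serial dilutions were spotted on LB with marker and IPTG and grown 12 h at 30 °C. DnaK levels were checked by immunoblot.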

[12] = Inhibition of Escherichia coli MC4100 DnaK assessed as effect on luciferase refolding
How it was run: (§1)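 Firefly luciferase was denatured 1 h at 10 °C in 6.0 M guanidinium chloride with 5 mM DTT, Tris pH 7.4, at 2.08 μM. It was diluted to 10.4 nM into MOPS pH 7.8 buffer with 1 mM ATP, 5 mM MgCl2, 436 nM DnaK, 160 nM DnaJ and 436 nM GrpE, preincubated 10 min with compound, at 10 °C and 30 °C. Activity was read by luminescence after 1 h. IC50 from a one-site competition fit.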

Escherichia coli [13] = assay: Increase in transcriptional activity of heat shock inducible PhtrP-lacZ promoter of sigma32 gene in Escherichia coli MC4100 at 200 uM assessed as beta galactosidase activity after 12 hrs at 42 degC; assay type: functional, organism-based
Escherichia coli [14] = assay: Inhibition of ATPase activity of Escherichia coli MC4100 DnaK at 150 uM
How it was run: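 Steady-state ATPase assay. 1 µM DnaK preincubated with 150 µM inhibitor for 10 min at 30 °C. Reaction started with 330 µM ATP and followed for at least 10 min.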

[15] = Inhibition of secondary amide peptide bond cis/trans isomerase activity of Escherichia coli MC4100 DnaK/DnaJ/GrpE assessed as luciferase refolding; how it was run: as §1
Escherichia coli [16] = assay: Activation of Escherichia coli MC4100 RNA polymerase at 200 uM by transcription assay
How it was run: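 In vitro transcription of small circular single-strand DNA universal templates by purified E. coli RNA polymerase core enzyme, run per the kit manufacturer's protocol.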

[17] = Inhibition of secondary amide peptide bond cis/trans isomerase activity of Escherichia coli MC4100 DnaK assessed as RNase T1P39A refolding assay
Escherichia coli [18] = assay: Antimicrobial activity against Escherichia coli MC4100 at 42 degC; assay type: functional
How it was run: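 Liquid growth inhibition in Mueller-Hinton medium, run in triplicate. Compound was dissolved in ethanol/10 mM potassium phosphate pH 7.8, and its concentration was set by absorbance at 236 nm. Varying concentrations were added to mid-log E. coli MC4100 and incubated 24 h at 42 °C, then plated at 37 °C overnight for CFU. MIC = concentration giving 99.9% growth inhibition (NCCLS).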

Escherichia coli [19] = assay: Antimicrobial activity against Escherichia coli MC4100 at 30 degC; assay type: functional
Escherichia coli [20] = assay: Induction of heat shock response in Escherichia coli MC4100 at 30 degC; assay type: functional, organism-based
Escherichia coli [21] = assay: Inhibition of Escherichia coli MC4100 DnaK-reduced carboxymethylated lactalbumin complex up to 500 uM
Escherichia coli [22] = assay: Inhibition of Escherichia coli MC4100 DnaK-reduced carboxymethylated lactalbumin complex at >25 uM

| IC50 [12] [µg/mL] | MIC (Escherichia coli [18]) [µg/mL] | Structure (SMILES) | EC50 [6] [µg/mL] | also measured |
| --- | --- | --- | --- | --- |
| 4.9 (≈ 10.3 µM) | 380 (≈ 801 µM) | CCCCCCCCCCCCCC(=O)NCc1ccc(C(=O)N[C@H](C(=O)O)[C@@H](C)CC)cc1 | 66 (≈ 139 µM) | Fold change (Escherichia coli [1]): 2; MIC (Escherichia coli [2]): 860 µg/mL (≈ 1810 µM); IC50 [3]: 29.1 µM; Kd [3]: 2.6 µM; Activity (Escherichia coli [4]): inactive; Activity (Escherichia coli [5]): 0.89%; Activity (Escherichia coli [7]): Active; Fold change (Escherichia coli [8]): 2; Activity (Escherichia coli [9]): Active; Activity (Escherichia coli [10]): inactive; Activity (Escherichia coli [11]): Active; Activity (Escherichia coli [13]): inactive; Activity (Escherichia coli [14]): inactive; IC50 [15]: 9.5 µM; Activity (Escherichia coli [16]): inactive; IC50 [17]: 2.7 µM; MIC (Escherichia coli [19]): ≥ 5000 µg/mL; Activity (Escherichia coli [20]): inactive; Activity (Escherichia coli [21]): inactive |
| 40.4 (≈ 96.5 µM) | 490 (≈ 1170 µM) | CCCCCCCCCC(=O)NCc1ccc(C(=O)N[C@H](C(=O)O)[C@@H](C)CC)cc1 | > 1000 |  |
| 4.6 (≈ 9.67 µM) | 100 (≈ 210 µM) | CCCCCCCCCCCCCC(=O)NCc1ccc(C(=O)N[C@@H](CC(N)=O)C(=O)O)cc1 | > 10 |  |
| 1.9 (≈ 4.25 µM) | 650 (≈ 1460 µM) | CCCCCCCCCCCC(=O)NCc1ccc(C(=O)N[C@H](C(=O)O)[C@@H](C)CC)cc1 | 400 (≈ 896 µM) |  |
| 6.1 (≈ 12.9 µM) | 1200 (≈ 2530 µM) | CCCCCCCCCCCCCC(=O)NCc1ccc(C(=O)N[C@H](C(N)=O)[C@@H](C)CC)cc1 | 100 (≈ 211 µM) |  |
| 3.6 (≈ 7.19 µM) | 1300 (≈ 2600 µM) | CCCCCC/C=C\CCCCCCCC(=O)NCc1ccc(C(=O)N[C@H](C(=O)O)[C@@H](C)CC)cc1 | 250 (≈ 499 µM) |  |
| 1.2 (≈ 2.39 µM) | 180 (≈ 358 µM) | CCCCCCCCCCCCCCCC(=O)NCc1ccc(C(=O)N[C@H](C(=O)O)[C@@H](C)CC)cc1 | 50 (≈ 99.5 µM) |  |
| 2.3 (≈ 4.33 µM) | 3100 (≈ 5840 µM) | CCCCCCCCCCCCCCCCCC(=O)NCc1ccc(C(=O)N[C@H](C(=O)O)[C@@H](C)CC)cc1 | 30 (≈ 56.5 µM) |  |
|  |  | CC(C)C[C@H](NC(=O)[C@H](CC(C)C)NC(=O)[C@H](CCCNC(=N)N)NC(=O)[C@@H](N)CC(N)=O)C(=O)N[C@@H](CC(C)C)C(=O)N[C@H](C(=O)NCC(=O)O)[C@@H](C)O |  | IC50 [3]: 1.3 µM; Activity (Escherichia coli [22]): Active |
|  | 14 (≈ 40.1 µM) | CC1(C)S[C@@H]2[C@H](NC(=O)[C@H](N)c3ccccc3)C(=O)N2[C@H]1C(=O)O [AMPICILLIN] |  |  |
| 35.9 (≈ 99.6 µM) | 280 (≈ 777 µM) | CC/C=C/CC(=O)NCc1ccc(C(=O)N[C@H](C(=O)O)[C@@H](C)CC)cc1 | > 1500 |  |
| 7 (≈ 14.7 µM) | > 2000 | CCCCCCCCCCCCCC(=O)NCc1cccc(C(=O)N[C@H](C(=O)O)[C@@H](C)CC)c1 | 84 (≈ 177 µM) |  |
| 3.9 (≈ 7.67 µM) | 1200 (≈ 2360 µM) | CCCCCCCCCCCCCC(=O)NCc1ccc(C(=O)N[C@@H](Cc2ccccc2)C(=O)O)cc1 | > 200 |  |
| 0.75 (≈ 1.59 µM) | 630 (≈ 1330 µM) | CCCC/C=C\CCCCCCCC(=O)NCc1ccc(C(=O)N[C@H](C(=O)O)[C@@H](C)CC)cc1 | 350 (≈ 740 µM) |  |
| 2.6 (≈ 5.32 µM) | 640 (≈ 1310 µM) | CCCCCCCCCCCCCC(=O)NCCc1ccc(C(=O)N[C@H](C(=O)O)[C@@H](C)CC)cc1 | 35 (≈ 71.6 µM) |  |
| > 400 | 1000 (≈ 2760 µM) | CCCCCC(=O)NCc1ccc(C(=O)N[C@H](C(=O)O)[C@@H](C)CC)cc1 | > 1500 | Activity (Escherichia coli [1]): inactive; Activity (Escherichia coli [5]): 3.68%; Activity (Escherichia coli [8]): inactive |
| 1.1 (≈ 2.39 µM) | > 60 | CCCCCCCCCCCCCC(=O)Nc1ccc(C(=O)N[C@H](C(=O)O)[C@@H](C)CC)cc1 | > 10 |  |
| 11.5 (≈ 23.5 µM) | 2800 (≈ 5720 µM) | CCCCCCCCCCCCCC(=O)NCc1ccc(C(=O)N[C@@H](CCC(N)=O)C(=O)O)cc1 | 520 (≈ 1060 µM) |  |
| 5.5 (≈ 13.1 µM) | > 500 | CCCCCCCCCCCCCC(=O)NCc1ccc(C(=O)NCC(=O)O)cc1 | > 50 |  |
